A selection: hits, their analogues and other compounds. The true share with any hit is near 2%.
XiGFP reactiv – activators of inactive X chromosome reactivation, primary screen, imaging, XiGFP fibroblasts, GFP high-content imaging, set 2 | 360,000 tested, 0.055% active | AID 743238, 2013 | XiGFP mouse fibroblasts, % GFP-positive cells imaging, 3 d; cells co-treated with 5-aza-dC sensitizer; scaled so ellipticine positive control = 100% | activation, % at 7.58 µM;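 active = mean normalized replicate activation at least 10% and every replicate at or above 10%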
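System: 68-5-11 XiGFP fibroblast line; Timing: 3 days compound exposure; Compound dosing: one concentration, pinned; Benchmarks: positive control ellipticine, 6 µM final; Buffer or medium: DMEM containing 5-aza-dC.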
TWEAK-Fn14 inh – inhibitors of TWEAK-Fn14 signaling, primary screen, luciferase reporter cells, uHTS | 360,000 tested, 2% active | inhibition, % at 10 µM | TWEAK-stimulated Fn14 reporter cells, luciferase luminescence, 8 h; in the data active = inhibition above about 50%
CaV13 ICDI inh – Disruptors of the CACNA1D IQ motif to Ca2+-dependent inactivation inhibitor domain association, primary screening, Förster resonance energy transfer in intact living … | 340,000 tested, 0.098% active | HEK cells, CFP/YFP FRET ICDI-IQ, plate reader, 10 min; percent FRET-ratio fall versus neutral wells | AID 743397 | inhibition, % at 12.3 µM;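 active = mean replicate inhibition of at least 30% and at least 1% of replicates passing that level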
TROY NFkB inh – inhibitors of TROY-driven NF-kB signaling, primary screen, Q293 LMP1-TROYcd cells, NF-kB luciferase, uHTS; Q293 LMP1-TROYcd NF-kB luciferase reporter, 4 h; inhibition, % at 10 µM; 360,000 tested, 0.98% active; AID 1347056, 2019;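 active = compounds whose plate-normalised and pattern-corrected inhibition of the luciferase reporter signal at the single screening dose is 50% or more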
LGR2 antag – inhibitors of bursicon-induced LGR2 CRE-luciferase signal, primary screen, cell-based, HEK293, CRE-luciferase reporter, bursicon stimulation | bursicon-stimulated, 4 h | inhibition, % at 9.99 µM | 380,000 tested, 0.35% active;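 active = drop in luminescence signal, shown as inhibition above about 50% in the replicate tests, limit read from the data, passing the limit was not always enough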;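 also: agonist challenge used bursicon conditioned medium at about half maximal strength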
A number is an active result; . = inactive; / = not tested or not shown.

SMILES	XiGFP reactiv	TWEAK-Fn14 inh	CaV13 ICDI inh	TROY NFkB inh	LGR2 antag
C[C@@H](O)C#Cc1cnc2c(c1)C(=O)N([C@@H](C)CO)C[C@H](C)[C@H](CN(C)C(=O)Cc1ccncc1)O2	.	/	/	/	.
C[C@H]1CN([C@@H](C)CO)C(=O)c2cc(NS(=O)(=O)c3cn(C)cn3)ccc2O[C@@H]1CN(C)Cc1ccncc1	.	/	/	/	.
O=C(CSc1nnc(SCc2ccccc2Cl)s1)N/N=C/c1c[nH]c2ccccc12	.	64.2	.	.	.
O=C1S/C(=C\c2ccc(O)c([N+](=O)[O-])c2)C(=O)N1Cc1cccc([N+](=O)[O-])c1	.	53	.	59	.
C[C@@H]1CN([C@H](C)CO)C(=O)c2cc(N(C)C)ccc2O[C@@H](C)CCCCO[C@H]1CN(C)C(=O)Nc1ccccc1	.	/	/	/	.
Cc1nn(-c2ccccc2)c(C)c1NC(=O)COc1ccc2ccccc2c1	/	.	.	54.7	.
CC(C)Cc1ccc(-c2cc3nc(NCCc4ccc(S(N)(=O)=O)cc4)ccn3n2)cc1	.	54	.	.	.
COc1ccc2c3c([nH]c2c1)[C@H](CO)NCC31CN(C(=O)c2ccccc2)C1	.	/	/	/	/
COc1ccc(Nc2cc(C)nc3ccc(C)cc23)cc1	.	.	.	.	.
c1ccc(N=Nc2ccc(C3=NCCO3)cc2)cc1	.	.	.	.	80.9
OC[C@H]1O[C@@H](n2cnc3c(Nc4ccccc4)ncnc32)[C@H](O)[C@@H]1O	.	.	.	.	.
COCC(=O)OC1CCn2c1nc1c2C(=O)C(C)=C(NC(C)=O)C1=O (configuration not stated)	.	101	.	54	86
NNC(=O)CCN1CCCCC1	.	86.0	.	70.2	.
Cc1ccc(S(=O)(=O)N[C@H]2CC[C@@H](CCn3cc(C(C)C)nn3)O[C@@H]2CO)cc1	.	/	/	/	.
COc1ccccc1N(C)S(=O)(=O)c1ccc(C(=O)OCC(=O)N(C)c2ccccc2)cc1	.	.	.	.	.
O=S(=O)(Nc1nc(-c2sccc2Cl)cs1)c1cc(Cl)ccc1Cl	/	.	/	58	/
Clc1nccnc1N/N=C/c1ccc(Br)cc1	.	.	.	.	.
C[C@@H]1CN([C@@H](C)CO)C(=O)c2cc(NC(=O)Nc3ccc4c(c3)OCO4)ccc2O[C@@H]1CN(C)C(=O)Nc1ccccc1	.	/	/	/	.
Cc1ccc(C(=O)OCC(=O)Nc2c(C)nn(-c3ccccc3)c2C)c(O)c1	.	.	51.4	.	.
CC(C(=O)NC1CCCc2ccccc21)N1CCN(Cc2ccc3c(c2)OCO3)CC1 (configuration not stated)	/	.	.	58.1	/
CC1(Cc2ccc(Cl)cc2)C(=O)Nc2ccc(-c3cccnc3)cc21 (configuration not stated)	.	83.6	.	53.4	.
CCOC(=O)c1ccc(NC(=O)NCCc2cnc[nH]2)cc1	.	60.1	.	.	.
COc1ccc(C(O)C(CN2CCOCC2)c2ccccc2)cc1F (configuration not stated)	/	74	.	55	/
CC(C)c1cn(CC[C@H]2CC[C@H](NC(=O)C3CCOCC3)[C@H](CO)O2)nn1	.	/	/	/	.
O=C(Nc1cccc(Cl)c1)N[C@@H]1CC[C@@H](CCNC(=O)C2CCCC2)O[C@H]1CO	.	/	/	/	.
SMILES	XiGFP reactiv	TWEAK-Fn14 inh	CaV13 ICDI inh	TROY NFkB inh	LGR2 antag
Cc1ccc(NC(=O)c2noc3c2CCc2ccccc2-3)cc1	/	.	.	.	/
Cc1ccc2nc(N(CCCN(C)C)C(=O)c3ccc(S(=O)(=O)N(C)C)cc3)sc2c1	.	.	.	.	.
CN(C)CCNC(=O)c1cccc(NS(=O)(=O)c2ccc(Cl)c(Cl)c2)c1	.	.	.	.	.
COc1ccc(NS(=O)(=O)c2cccc(NC(=O)c3ccc(S(=O)(=O)N4CCCCCC4)cc3)c2)cc1	/	70.2	/	.	/
O=C(NCCn1cc(SCc2ccc(F)cc2)c2ccccc21)c1ccccc1F	/	51	/	.	/
CCCC(=O)Nc1ccc2c(c1)OC[C@@H](C)N(CCC)C[C@@H](C)[C@@H](OC)CN(C)C2=O	.	/	/	/	.

Bioassay records deposited in PubChem BioAssay by several laboratories.
